According to ChEMBL document CHEMBL1123939, “Evaluation of isomeric 4-(chlorohydroxyphenyl)-1,2,3,4-tetrahydroisoquinolines as dopamine D-1 antagonists” (J Med Chem, 1987):
Active and inactive are the calls of the source. The rule behind the calls is not given here.

Key:
Assay type in all cases: protein assay
[1] = target: T1, Adenylate cyclase (Rattus norvegicus) (UniProt D4A3N4+P26770+Q04400+P26769+Q03343+P40146+Q8CFM9+P21932); test: Inhibition of dopamine sensitive adenylate cyclase at 1 uM; […]
[2] = target: T1, Adenylate cyclase (Rattus norvegicus); test: Inhibition of dopamine sensitive adenylate cyclase at 100 uM
[3] = target: T1, Adenylate cyclase (Rattus norvegicus); test: Inhibition of dopamine sensitive adenylate cyclase at 10 uM
[4] = target: T1, Adenylate cyclase (Rattus norvegicus); test: Inhibition of dopamine sensitive adenylate cyclase at 1 uM
Outline: (§1)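 Rat retinas homogenized in 150 vol/wt 2.0 mM Tris-HCl pH 7.4 with 2 mM EDTA. Incubated 20 min, 30 °C. Stopped with SDS/ATP/cyclic AMP containing [3H]cyclic AMP, then heated 85 °C, 2 min.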

[5] = target: T1, Adenylate cyclase (Rattus norvegicus); test: Inhibition of dopamine sensitive adenylate cyclase at 0.01 uM; outline: as §1
[6] = target: T1, Adenylate cyclase (Rattus norvegicus); test: Inhibition of dopamine sensitive adenylate cyclase at 0.1 uM; outline: as §1
[7] = target: T1, Adenylate cyclase (Rattus norvegicus); test: Inhibition of dopamine sensitive adenylate cyclase at 30 uM
[8] = target: T1, Adenylate cyclase (Rattus norvegicus); test: Inhibition of dopamine sensitive adenylate cyclase at 10 uM; No inhibition
[9] = target: T1, Adenylate cyclase (Rattus norvegicus); test: Inhibition of dopamine sensitive adenylate cyclase at 100 uM; No inhibition

Row | inhibition [4] [%] | inhibition [5] [%] | inhibition [6] [%] | SMILES | inhibition [1] | inhibition [2] [%] | inhibition [3] [%] | inhibition [7] [%] | inhibition [8] | inhibition [9]
1 | – | – | – | Oc1cccc(C2CNCc3ccccc32)c1 (stereo unspecified) | inactive | 22.9 | 8.8 | – | – | –
2 | 74.3 | 23.2 | 59.9 | CN1CCc2cc(Cl)c(O)cc2[C@@H](c2ccccc2)C1 | – | – | – | – | – | –
3 | – | – | – | CN1Cc2ccccc2C(c2ccc(Cl)c(O)c2)C1 (stereo unspecified) | inactive | 57.9 | 21 | 45.1 | – | –
4 | – | – | – | Oc1cc(C2CNCc3ccccc32)ccc1Cl (stereo unspecified) | inactive | 26.3 | 8.9 | – | – | –
5 | – | – | – | Oc1ccc(C2CNCc3ccccc32)cc1Cl (stereo unspecified) | inactive | – | – | – | inactive | inactive
